The record followed here is ChEMBL document CHEMBL4007487, “Discovery of Novel Pyridone-Conjugated Monosulfactams as Potent and Broad-Spectrum Antibiotics for Multidrug-Resistant Gram-Negative Infections” (J Med Chem, 2017).

Series [1] in a line: in vivo. The conditions noted are these: Sprague-Dawley, rat, iv, 1 mg/kg.
The subject of series [2] is Escherichia coli. In words: Antibacterial activity against Escherichia coli isolate 210737 after 18 hrs by broth microdilution method. The note with it: isolate 210737, 18 h. In kind it is functional. Put shortly:
(§1)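 CLSI broth microdilution in Mueller-Hinton broth with 16 mg/L 2,2'-bipyridyl added. Compounds were dissolved in DMSO, or in water for meropenem and ceftizoxime sodium, then serially diluted in growth medium.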

The next series relates to Pseudomonas aeruginosa. In words: Antibacterial activity against extended spectrum beta-lactamase IMP-4 producing multidrug resistant Pseudomonas aeruginosa clinical isolates after 18 hrs by broth microdilution method. In kind it is functional. (In general: Dilution methods test growth across graded concentrations, often in twofold steps.)
A short description of series [3]: Volume of distribution in steady state in Sprague-Dawley rat at 1 mg/kg, iv measured up to 180 mins by LC-MS/MS analysis. In kind it is ADME, organism-based. The conditions noted are these: in vivo, read-out: Vdss. Put shortly:
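Male Sprague-Dawley rats (200–220 g, n = 3 per group) received 1.0 mg/kg iv in water. Blood was taken from the retrobulbar vein at 2, 5, 15, 30, 45, 60, 90 and 180 min. Plasma was quantified by LC–MS/MS, and parameters were derived by noncompartmental analysis of mean plasma concentrations.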

Series [4] deals with Klebsiella pneumoniae. Kind of series: Antibacterial activity against Klebsiella pneumoniae isolate 212232 after 18 hrs by broth microdilution method. The note with it: isolate 212232, 18 h. In kind it is functional. Put shortly:
as §1

Series [5] has as its system Klebsiella pneumoniae. In words: In vivo antibacterial activity against multidrug resistant Klebsiella pneumoniae isolate 212232 infected in Kunming mouse systemic infection model assessed as increase in mouse survival at 100 mg/kg, sc administered 0.5 to 4 hrs post infection measured after 48 hrs by Bliss method. The note with it: isolate 212232, sc. In kind it is functional. Put shortly:
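Lethal intraperitoneal infection of Kunming mice (mixed sex, 18–22 g, 5 per group) with 0.5 mL MDR K. pneumoniae 212232 at 3×10^6 CFU/mL. The 100 mg/kg dose was given subcutaneously at 0.5 and 4.0 h post-infection. Read-out is the percentage of mice surviving at 48 h after treatment.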

Series [6] deals with Klebsiella pneumoniae. In words: In vivo antibacterial activity against multidrug resistant Klebsiella pneumoniae isolate 212232 infected in Kunming mouse systemic infection model assessed as increase in mouse survival administered subcutaneously 0.5 to 4 hrs post infection measured after 48 hrs by Bliss method. The conditions noted are these: isolate 212232, sc. In kind it is functional. Put shortly: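 Kunming mice, half male and half female, 18–22 g, 5 per group. Infected intraperitoneally with 0.5 mL of MDR clinical K. pneumoniae 212232 at 3×10^6 CFU/mL. Subcutaneous doses of 3.125, 6.25, 12.5, 25, 50 and 100 mg/kg were given at 0.5 and 4.0 h post-infection.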

The test system of a further series is Plasma. Kind of series: Fraction unbound in human plasma at 10 uM after 4 hrs by LC-MS/MS based rapid equilibrium dialysis method. In kind it is ADME, cell-free. Put shortly: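 Human plasma spiked at 10 μM was dialysed against buffer in a rapid equilibrium dialysis device for 4 h at 37 °C under 5% CO2 (n = 4). Both sides were quantified by LC–MS/MS. Fraction unbound was taken as the buffer concentration divided by the total plasma-side concentration.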
On the technique in general: In equilibrium dialysis free small molecules cross a membrane that holds back macromolecules.

Series [7] concerns Escherichia coli. Kind of series: Antibacterial activity against extended spectrum beta-lactamases producing Escherichia coli clinical isolates after 18 hrs by broth microdilution method. In kind it is functional.
Series [8] concerns Escherichia coli. Kind of series: In vivo antibacterial activity against Escherichia coli isolate 210737 infected in Kunming mouse systemic infection model assessed as increase in mouse survival administered subcutaneously 0.5 to 4 hrs post infection measured after 48 hrs by Bliss method. In kind it is functional. The note with it: isolate 210737, sc. Put shortly:
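Kunming mice, half male and half female, 18–22 g, 5 per group. Lethal systemic infection by intraperitoneal injection of 0.5 mL clinical E. coli 210737 inoculum at 5×10^4 CFU/mL. Given subcutaneously twice, at 0.5 and 4.0 h post-infection, at doses of 0.625 to 20 mg/kg.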

The nature of series [9]: Drug degradation in human plasma at 10 uM after 4 hrs by LC-MS/MS analysis. In kind it is ADME, cell-free. The conditions noted are these: read-out: Drug degradation. Put shortly: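 Human plasma containing compound (10 μM, n = 4) was incubated for 4 h at 37 °C under 5% CO2. Concentrations at T0 and at 4 h were measured by LC–MS/MS, and degradation was expressed as a percentage relative to the T0 average.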

In series [10] the test system is Klebsiella pneumoniae. Kind of series: Antibacterial activity against extended spectrum beta-lactamase KPC-2 producing multidrug resistant Klebsiella pneumoniae clinical isolates after 18 hrs by broth microdilution method. In kind it is functional. The note with it: Klebsiella pneumoniae, 18 h; read-out: MIC.
A further series has as its system Acinetobacter baumannii. In words: Antibacterial activity against extended spectrum beta-lactamase OXA-23 producing multidrug resistant Acinetobacter baumannii clinical isolates after 18 hrs by broth microdilution method. In kind it is functional.
Series [11] is described as follows: Clearance in Sprague-Dawley rat at 1 mg/kg, iv measured up to 180 mins by LC-MS/MS analysis. The conditions noted are these: in vivo.
The nature of series [12]: in vivo. The conditions noted are these: Sprague-Dawley, rat, iv, 1 mg/kg. This is another data set of the same source.

A word on the AUC(0-t): it is exposure summed from dosing to a finite time, without extrapolation to infinity. High values mean high exposure, low ones low exposure. Usually MIC stands for the lowest concentration that inhibits growth of the organism. As a reminder, the ED50 is the dose at which the effect has come halfway, by size or by number of responders. For orientation: clearance means the volume of plasma or blood freed of the substance per unit of time. Usually half-life stands for the time in which the quantity being followed falls by half.

≈ marks a conversion by molar mass, not a printed value.

For `CC1(C)[C@H](NC(=O)/C(=N\OCc2cc(=O)c(O)cn2O)c2csc(N)n2)C(=O)N1OS(=O)(=O)O`, in the series “in vivo [1]”, the AUC(0-t) at 3 h was 1710 ng·h/mL. Further, the MIC in the series on Escherichia coli [2] is 0.25 µg/mL (≈ 0.482 µM); against Pseudomonas aeruginosa, 1 to 4 µg/mL (≈ 1.93 to 7.71 µM); in the series on Klebsiella pneumoniae [4] it was 0.25 µg/mL (≈ 0.482 µM); against Escherichia coli [7] it was 0.25 to 1 µg/mL (≈ 0.482 to 1.93 µM); in the series with Klebsiella pneumoniae [10], 0.25 to 64 µg/mL (≈ 0.482 to 123 µM); with Acinetobacter baumannii, 0.5 to 64 µg/mL (≈ 0.964 to 123 µM). The Vd in series [3] is 0.14 L/kg. Moreover, the survival at 100 mg/kg in the series on Klebsiella pneumoniae [5] came to 40%. In addition, the ED50 was above 100 mg/kg in the series with Klebsiella pneumoniae [6] and 4.19 mg/kg in the series with Escherichia coli [8]. This compound showed a Fu in the series with Plasma of 47%. For the same compound, in series [9], the metabolised at 4 h, 10 µM was 12%.

Compound `CC(C)C(O/N=C(\C(=O)N[C@@H]1C(=O)N(OS(=O)(=O)O)C1(C)C)c1nc(N)sc1Cl)c1cc(=O)c(O)cn1O` (stereo partly drawn) had an AUC(0-t) at 3 h in the series “in vivo [1]” of 634 ng·h/mL. Moreover, the MIC in the series with Escherichia coli [2] was 1 µg/mL (≈ 1.68 µM); against Pseudomonas aeruginosa it was 0.25 to 8 µg/mL (≈ 0.42 to 13.4 µM); against Klebsiella pneumoniae [4], 0.06 µg/mL (≈ 0.101 µM); in the series with Escherichia coli [7] it was 0.06 to 1 µg/mL (≈ 0.101 to 1.68 µM); with Klebsiella pneumoniae [10], 0.06 to 0.5 µg/mL (≈ 0.101 to 0.84 µM); against Acinetobacter baumannii, 0.06 to 2 µg/mL (≈ 0.101 to 3.36 µM). For the same compound, the Vd in [3] was found to be 1.41 L/kg. The same compound came in with a clearance at 3 h in series [11] of 26.9 mL/min/kg. The Fu in the series on Plasma came to 23%. The ED50 in the series with Escherichia coli [8] was determined as 6.94 mg/kg. In [9], the metabolised at 4 h, 10 µM stood at 22%. The compound further showed a half-life in the series “in vivo [12]” of 90 min.

Regarding `CC1(C)[C@H](NC(=O)/C(=N\OC(CS(C)(=O)=O)c2cc(=O)c(O)cn2O)c2csc(N)n2)C(=O)N1OS(=O)(=O)O` (stereo partly drawn), the AUC(0-t) at 3 h in “in vivo [1]” was 1890 ng·h/mL. Further, the MIC with Escherichia coli [2] was 0.06 µg/mL (≈ 0.0983 µM); with Pseudomonas aeruginosa, 1 to 32 µg/mL (≈ 1.64 to 52.4 µM); against Klebsiella pneumoniae [4], 0.06 µg/mL (≈ 0.0983 µM); in the series with Klebsiella pneumoniae [10], 0.06 to 2 µg/mL (≈ 0.0983 to 3.28 µM); with Acinetobacter baumannii, 0.25 to 2 µg/mL (≈ 0.409 to 3.28 µM). Moreover, the Vd in series [3] was 0.21 L/kg. Moreover, the clearance at 3 h in series [11] turned out to be 9.3 mL/min/kg. For the same compound, in the series with Plasma, the Fu is 64%. In the series on Escherichia coli [8], the ED50 was determined as 5.32 mg/kg. Besides, in series [9], the metabolised at 4 h, 10 µM amounted to 34%. The half-life in the series “in vivo [12]” is 19.8 min.

In the case of `CC(C)C(O/N=C(\C(=O)N[C@@H]1C(=O)N(OS(=O)(=O)O)C1(C)C)c1csc(N)n1)c1cc(=O)c(O)cn1O` (stereo partly drawn), in “in vivo [1]”, the AUC(0-t) at 3 h is 1730 ng·h/mL. Also, the MIC against Escherichia coli [2] is below 0.03 µg/mL; against Pseudomonas aeruginosa, 0.25 to 1 µg/mL (≈ 0.446 to 1.78 µM); against Klebsiella pneumoniae [4], below 0.03 µg/mL; in the series with Acinetobacter baumannii, 0.125 to 1 µg/mL (≈ 0.223 to 1.78 µM). In addition, the Vd in series [3] is 0.3 L/kg. Also, the Fu in the series on Plasma worked out at 35%. Besides, the metabolised at 4 h, 10 µM in series [9] turned out to be 29%.

With `CC(C)[C@H](O/N=C(\C(=O)N[C@@H]1C(=O)N(OS(=O)(=O)O)C1(C)C)c1csc(N)n1)c1cc(=O)c(O)cn1O`, in the series “in vivo [1]”, the AUC(0-t) at 3 h turned out to be 675 ng·h/mL. Moreover, the MIC with Pseudomonas aeruginosa was in the range of 0.125 to 1 µg/mL (≈ 0.223 to 1.78 µM); in the series with Escherichia coli [7] it was 0.06 to 0.25 µg/mL (≈ 0.107 to 0.446 µM); in the series on Klebsiella pneumoniae [10], 0.125 to 1 µg/mL (≈ 0.223 to 1.78 µM); in the series with Acinetobacter baumannii, 1 to 2 µg/mL (≈ 1.78 to 3.57 µM). Further, in series [3], the Vd came out at 0.36 L/kg. This compound also registered a clearance at 3 h in series [11] of 28.5 mL/min/kg. This compound also registered a Fu in the series with Plasma of 27%. In series [9], the metabolised at 4 h, 10 µM stood at 23%. Also, the half-life in “in vivo [12]” is 15.6 min.

`CSCC(O/N=C(\C(=O)N[C@@H]1C(=O)N(OS(=O)(=O)O)C1(C)C)c1csc(N)n1)c1cc(=O)c(O)cn1O` (stereo partly drawn) registered an AUC(0-t) at 3 h in the series “in vivo [1]” of 661 ng·h/mL. For the same compound, the MIC with Pseudomonas aeruginosa and with Acinetobacter baumannii was 0.125 to 1 µg/mL (≈ 0.216 to 1.73 µM) each time. For the same compound, in series [3], the Vd worked out at 0.37 L/kg. Also, in series [11], the clearance at 3 h stood at 26.1 mL/min/kg. In the series with Plasma, this compound registered a Fu of 32%. The metabolised at 4 h, 10 µM in series [9] was 28%. Besides, the half-life in the series “in vivo [12]” is 15 min.

Turning to `C[C@@H](O)[C@H]1C(=O)N2C(C(=O)O)=C(S[C@@H]3CN[C@H](C(=O)N(C)C)C3)[C@H](C)[C@H]12` [MEROPENEM], the MIC was 0.125 µg/mL (≈ 0.326 µM) against Escherichia coli [2]; 32 to 64 µg/mL (≈ 83.4 to 167 µM) against Pseudomonas aeruginosa; above 64 µg/mL with Klebsiella pneumoniae [4]; 0.125 to 8 µg/mL (≈ 0.326 to 20.9 µM) in the series with Escherichia coli [7]; 32 to 64 µg/mL (≈ 83.4 to 167 µM) in the series with Klebsiella pneumoniae [10]; 64 µg/mL (≈ 167 µM) against Acinetobacter baumannii. In addition, the survival at 100 mg/kg with Klebsiella pneumoniae [5] came out at 0%. Moreover, the figures for the ED50 in the series on Klebsiella pneumoniae [6] and in the series with Escherichia coli [8] were above 100 mg/kg and 2.04 mg/kg, respectively.
